Screening results deposited in PubChem by several laboratories.
Efa HMGR inh = E. faecalis class II HMG-CoA reductase inhibition | inhibition, % at 10 µM | purified E. faecalis HMGR, NADPH absorbance 340 nm kinetic | 190,000 compounds, 0.41% hits;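 active means inhibition above a set limit, the median over all tested compounds plus 3 SD, cut at about 9.5% in these data; inconclusive means no clear call, values can overlap the other calls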;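 further: enzyme runs in reverse so mevalonate oxidation gives rising NADPH absorbance; 0% = complete reaction with DMSO and 100% = background rate lacking mevalonate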
RanGTP-Imp inh = inhibitors of RanGTP-importin-beta interaction, primary screen, biochemical, FRET, CFP-Ran, YFP-importin-beta, homogeneous; cell-free CFP-Ran/YFP-importin-beta FRET ratio; inhibition, % (no concentration beside the values); 300,000 compounds, 1.1% hits; AID 2216;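 active means more than half of the replicate wells show a fall in the fluorescence ratio signal beyond about 16%, limit read from the data, passing the limit was not always enough; inconclusive means exactly half of the replicate wells pass the set limit; inactive means fewer than half of replicates pass the limit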;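 further: 0% = DMSO wells and 100% = Ran loaded with GDP instead of GTP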
Runt-CBFb FRET = Runt domain-CBFb interaction inhibition; Q01196+Q13951; Cerulean-Runt/Venus-CBFb FRET ratio 530/480, 1 h; inhibition, % at 20 µM; 220,000 compounds, 0.46% hits;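 active means inhibition over about 50% at 20 µM in the single-dose screen, limit read from the data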;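 further: 0% = DMSO wells and 100% = excess unlabeled CBFb competitor control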
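System: Cerulean-labeled Runt domain protein | Quantity: 100 nM of each labeled protein | Schedule: 1 h compound exposure, room temperature | Detection: Fluorescence energy transfer, 422 nm excitation, 530/480 nm emission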
Wee1 stabilizer = blocks degradation of human Wee1 kinase; P30291; HeLa Luc-Wee1K328M stability, luciferase luminescence; 100% = proteasome inhibitor MG132 effect; reporter increase, % at 5 µM; 220,000 compounds, 1.2% hits; AID 1321;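 active means activation above the mean of all tested compounds plus 3 SD, set per screening run, cut at about 8.8% in these data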;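 further: cells exposed to compound for 20 h before luminescence read; 0% = DMSO alone and 100% = MG132 at 30 µM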
Runt-SMMHC FRET = Runt domain-CBFb-SMMHC interaction inhibition; Cerulean-Runt/Venus-CBFb-SMMHC FRET ratio 530/480, 1 h; 220,000 compounds, 0.74% hits; Q01196+Q13951; inhibition, % at 20 µM;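 active means mean inhibition across duplicate retests at 20 µM reaching about 50%, limit read from the data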;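 further: 0% = DMSO wells and 100% = wells with excess untagged CBFb-SMMHC; inhibitors lower the FRET ratio by blocking Runt binding to CBFb-SMMHC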
PHOSPHO1 inh = inhibitors of human PHOSPHO1 phosphatase. inhibition, % at 13.3 µM. Q8TCT1. 290,000 compounds, 1.1% hits. recombinant PHOSPHO1, absorbance phosphatase assay; in the data active means inhibition above about 60%
Target sequence (Q8TCT1 whole entry, looked up): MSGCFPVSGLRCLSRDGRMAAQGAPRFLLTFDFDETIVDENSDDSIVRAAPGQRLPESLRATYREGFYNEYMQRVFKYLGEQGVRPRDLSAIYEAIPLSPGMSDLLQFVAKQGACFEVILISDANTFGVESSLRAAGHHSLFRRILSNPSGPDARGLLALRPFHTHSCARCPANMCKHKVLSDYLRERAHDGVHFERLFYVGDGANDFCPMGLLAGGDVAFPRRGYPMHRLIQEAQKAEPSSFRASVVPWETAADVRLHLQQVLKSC
* hit, by the source's call; ? = inconclusive; · = no result shown. A selection: hits, their analogues and other compounds. The true share with any hit is near 3.4%.

SMILES | Efa HMGR inh | RanGTP-Imp inh | Runt-CBFb FRET | Wee1 stabilizer | Runt-SMMHC FRET | PHOSPHO1 inh
Nc1ncnc(Nc2ccccn2)c1[N+](=O)[O-] | 4 | 2 | 2 | 1 | 2 | 30
CCCn1c(C(C)NC(=O)c2ccccc2)n[nH]c1=S (stereo unspecified) | · | 2 | 7 | 0 | 1 | 0
N#C/C(=C\c1ccc[nH]1)C(=O)Nc1ccccc1Cl | · | -44 | · | · | · | 22
COc1cccc(N(CC(=O)Nc2ccccc2C(=O)N2CCCC2)S(C)(=O)=O)c1 | · | -3 | · | · | · | 22
c1ccc(N2N=C(c3cccs3)CC2c2ccco2)cc1 (stereo unspecified) | -1 | 1 | 32 | 0 | 82* | 25
Cc1ccccc1CN1C(=O)C2(OCCCO2)c2ccccc21 | 0 | -5 | -4 | -2 | 1 | 4
CCCCNc1cc(Cl)nc(N)n1 | · | 40* | 5 | -1 | 8 | 15
Cc1ccc([N+](=O)[O-])cc1S(=O)(=O)Nc1ccc(C(=O)NCc2ccccn2)cc1 | · | 7 | · | · | · | ·
Cc1ccc2nc3c(cc(C(=O)NC4CCS(=O)(=O)C4)n3Cc3ccccc3)c(=O)n2c1 (stereo unspecified) | · | 5 | · | · | · | 62*
COc1ccc(CCNC(=O)c2cc3c(=O)n4cccc(C)c4nc3n(CC3CCCO3)c2=N)cc1 (stereo unspecified) | · | -9 | · | · | · | 8
Cc1nc(NC(=O)CC(C)C)sc1-c1csc(Nc2ccc(Cl)cc2Cl)n1 | 0 | 0 | 0 | -1 | -5 | 55
CN(CCNC(=O)c1ccc(CS(=O)(=O)c2c(Cl)cccc2Cl)o1)CCc1ccccc1 | · | -5 | · | · | · | 65*
CC(=O)NC12CC3CC(C1)CC(C(=O)Oc1ccc(N(C)S(=O)(=O)c4cc(C)ccc4C)cc1)(C3)C2 | · | 6 | · | · | · | ·
N#Cc1c2c(c(NCCOCCO)n3c1nc1ccccc13)CCCC2 | 2 | -4 | 39 | -2 | 85* | 44
CCCCC(=O)Nc1nn(CCC)c2nc3ccccc3cc12 | -2 | 63* | 19 | -2 | 34 | -7
N=c1c(S(=O)(=O)c2ccc(F)cc2)cc2c(=O)n3ccccc3nc2n1CC1CCCO1 (stereo unspecified) | · | 175* | · | · | · | 22
Cc1ccc2c(c1)N(CC(=O)NCCCN1CCOCC1)C(=O)C(C(C)C)O2 (stereo unspecified) | · | 2 | · | · | · | ·
CC1CN(c2nc3ccccn3c(=O)c2/C=C(\C#N)C(N)=O)CC(C)O1 (stereo unspecified) | · | -1 | 94* | 5 | 8 | 1
CCN(c1ccc(OC)cc1)S(=O)(=O)c1csc(C(=O)N2CCCC2)c1 | · | 0 | · | · | · | 43
CCn1nc(NC(=O)C(C)C)c2cc3cccc(C)c3nc21 | · | 48* | · | · | · | 20
COc1cc(-c2noc(CCCC(=O)Nc3ccc(C(N)=O)cc3)n2)cc(OC)c1OC | · | 5 | 0 | 10* | 2 | -4
CCc1cc2c(-c3ccccc3)cc(=O)oc2cc1OC(C)C(=O)O (stereo unspecified) | · | 9 | · | · | · | 29
COc1ccc(-c2noc(CSc3nnc(Cc4ccccc4)n3-c3ccc(Cl)cc3)n2)cc1 | -6 | -5 | -9 | 1 | -5 | 11
CSc1ccccc1NC(=O)CN(C)Cc1c(O)ccc2ccccc12 | · | 0 | · | · | · | -13
Cc1c(N(C)C(=O)COc2ccc3ccccc3c2)c(=O)n(-c2ccccc2)n1C | · | 3 | · | · | · | 8
SMILES | Efa HMGR inh | RanGTP-Imp inh | Runt-CBFb FRET | Wee1 stabilizer | Runt-SMMHC FRET | PHOSPHO1 inh
Cc1ccc2c(C(=O)CN3CCC(C(N)=O)CC3)c(C)[nH]c2c1 | · | -2 | · | · | · | 14
COc1ccc2nc(NC(=O)c3cccs3)sc2c1 | · | -2 | -1 | 9.5* | 0 | 3
O=C(O)Cn1nnnc1-c1ccc(F)cc1 | -1 | 1 | 1 | -2 | -1 | -11
CC(=O)c1c(N2CCN(Cc3ccccc3)CC2)nc(=S)n(-c2ccccc2)c1C | -8 | 85* | 46 | -1 | 98* | 4
Cc1ccc2nc(CSc3nc(C)ccc3C#N)[nH]c2c1 | -1 | -1 | 4 | 5 | -7 | 100*
O=c1c2c3c(sc2nc2n1CCCCC2)CCCC3 | 1 | -2 | 27 | 0 | 13 | 76*
CCNC(=O)/C(C#N)=C/c1c(N2CC(C)OC(C)C2)nc2ccccn2c1=O (stereo unspecified) | 0 | 0 | 104* | -1 | 77* | 2
